From ChEMBL document CHEMBL3804768, “Structure-Activity Relationship Studies of Mitogen Activated Protein Kinase Interacting Kinase (MNK) 1 and 2 and BCR-ABL1 Inhibitors Targeting Chronic Myeloid Leukemic Cells” (J Med Chem, 2016)
pIC50: −log10 of the molar value.

Tests used:
[1] = target: T1, Receptor-type tyrosine-protein kinase FLT3 (Homo sapiens, UniProt P36888); experiment: Inhibition of human recombinant FLT3 expressed in sf21 cells using Poly(Glu:Tyr) as substrate in presence of [gamma32P]ATP
T1 sequence (P36888 whole entry): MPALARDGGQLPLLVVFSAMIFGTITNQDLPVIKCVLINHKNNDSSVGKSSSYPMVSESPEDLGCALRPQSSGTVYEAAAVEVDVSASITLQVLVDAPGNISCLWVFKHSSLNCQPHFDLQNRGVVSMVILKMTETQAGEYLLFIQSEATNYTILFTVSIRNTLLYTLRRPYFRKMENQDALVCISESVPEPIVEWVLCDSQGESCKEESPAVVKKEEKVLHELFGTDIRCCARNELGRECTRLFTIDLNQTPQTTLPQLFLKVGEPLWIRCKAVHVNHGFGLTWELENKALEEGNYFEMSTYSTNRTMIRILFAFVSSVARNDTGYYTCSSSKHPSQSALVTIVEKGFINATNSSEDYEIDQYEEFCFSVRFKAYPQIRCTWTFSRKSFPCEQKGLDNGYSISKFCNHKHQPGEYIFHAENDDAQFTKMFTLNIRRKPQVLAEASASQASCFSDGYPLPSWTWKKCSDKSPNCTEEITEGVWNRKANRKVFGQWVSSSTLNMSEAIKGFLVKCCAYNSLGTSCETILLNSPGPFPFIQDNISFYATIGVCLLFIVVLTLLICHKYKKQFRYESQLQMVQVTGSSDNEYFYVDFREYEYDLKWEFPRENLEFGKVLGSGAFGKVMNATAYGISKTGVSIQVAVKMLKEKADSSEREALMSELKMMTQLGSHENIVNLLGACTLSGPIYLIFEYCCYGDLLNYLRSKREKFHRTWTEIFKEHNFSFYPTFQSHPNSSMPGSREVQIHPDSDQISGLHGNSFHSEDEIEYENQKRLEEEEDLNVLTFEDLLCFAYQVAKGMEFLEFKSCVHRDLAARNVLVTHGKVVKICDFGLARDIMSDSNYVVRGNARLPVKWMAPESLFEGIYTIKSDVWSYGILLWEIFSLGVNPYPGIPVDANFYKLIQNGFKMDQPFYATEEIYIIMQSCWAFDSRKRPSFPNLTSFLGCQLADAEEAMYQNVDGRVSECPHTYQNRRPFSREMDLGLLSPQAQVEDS

[2] = target: MAP kinase-interacting serine/threonine-protein kinase 1/2 (Homo sapiens, UniProt Q9HBH9+Q9BUB5); experiment: Inhibition of MNK1/MNK2 in human HeLa cells assessed as reduction in phosphorylation of eIF4E at Ser209 after 2 hrs by AlphaScreen SureFire assay; type: cell-based
Method in brief: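 HeLa cells were grown in DMEM with 10% FBS and penicillin/streptomycin, seeded at 30,000 per well and left 24 h. They were then exposed to serially diluted compound in serum-free DMEM for 2 h at 37 °C and lysed with shaking for 20 min. Phospho-eIF4E Ser209 was read by AlphaScreen SureFire with 2 h acceptor and 2 h donor steps at room temperature. Dose response was run in triplicate.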

[3] = target: T2, Vascular endothelial growth factor receptor 2 (Homo sapiens, UniProt P35968); experiment: Inhibition of human recombinant VEGFR2 expressed in sf21 cells at 1 uM using Poly(Glu:Tyr) as substrate in presence of [gamma32P]ATP
T2 sequence (P35968 whole entry): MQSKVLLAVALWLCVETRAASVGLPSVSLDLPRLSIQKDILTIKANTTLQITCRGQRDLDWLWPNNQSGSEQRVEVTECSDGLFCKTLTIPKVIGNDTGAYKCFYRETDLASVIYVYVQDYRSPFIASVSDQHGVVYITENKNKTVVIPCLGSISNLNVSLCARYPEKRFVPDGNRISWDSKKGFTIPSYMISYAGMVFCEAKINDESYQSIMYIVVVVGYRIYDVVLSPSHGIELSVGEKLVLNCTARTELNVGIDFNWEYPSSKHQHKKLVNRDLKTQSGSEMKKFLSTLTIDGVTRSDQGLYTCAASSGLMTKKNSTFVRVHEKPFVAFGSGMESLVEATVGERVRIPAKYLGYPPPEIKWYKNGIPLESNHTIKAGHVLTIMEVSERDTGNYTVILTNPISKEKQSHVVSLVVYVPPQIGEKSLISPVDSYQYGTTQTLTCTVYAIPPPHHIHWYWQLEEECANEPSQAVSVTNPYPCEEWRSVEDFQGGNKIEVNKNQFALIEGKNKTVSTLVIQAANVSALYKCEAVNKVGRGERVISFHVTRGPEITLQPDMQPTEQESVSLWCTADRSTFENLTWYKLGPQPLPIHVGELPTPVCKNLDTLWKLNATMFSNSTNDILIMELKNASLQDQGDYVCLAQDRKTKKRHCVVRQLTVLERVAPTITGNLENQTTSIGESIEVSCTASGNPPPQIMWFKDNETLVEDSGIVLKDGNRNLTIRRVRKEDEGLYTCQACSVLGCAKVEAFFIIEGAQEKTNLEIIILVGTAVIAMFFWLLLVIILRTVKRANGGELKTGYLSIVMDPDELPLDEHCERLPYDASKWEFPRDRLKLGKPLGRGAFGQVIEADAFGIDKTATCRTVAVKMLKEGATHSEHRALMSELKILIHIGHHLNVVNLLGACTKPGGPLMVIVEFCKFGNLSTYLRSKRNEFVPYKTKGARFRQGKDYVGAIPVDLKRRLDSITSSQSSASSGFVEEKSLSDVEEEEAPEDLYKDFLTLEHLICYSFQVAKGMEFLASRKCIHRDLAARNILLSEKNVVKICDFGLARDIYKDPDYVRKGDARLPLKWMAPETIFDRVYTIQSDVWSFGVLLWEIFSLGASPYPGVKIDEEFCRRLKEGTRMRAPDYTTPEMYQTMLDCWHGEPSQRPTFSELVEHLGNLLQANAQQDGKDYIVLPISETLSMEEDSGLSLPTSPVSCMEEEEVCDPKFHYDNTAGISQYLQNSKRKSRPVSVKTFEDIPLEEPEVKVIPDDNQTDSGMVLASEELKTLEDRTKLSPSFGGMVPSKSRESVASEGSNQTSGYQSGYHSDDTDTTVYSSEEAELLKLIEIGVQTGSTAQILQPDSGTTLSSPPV

[4] = Antiproliferative activity against human EM2 cells after 48 hrs by Cell-Titer-Glo luminescent cell viability assay; type: functional; conditions: EM-2, 48 h
Method in brief: (§1)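 Cells seeded at 5000 per well in growth medium, exposed to serial doses from 0.003 μM to 50 μM for 48 h at 37 °C, 5% CO2. Viability was read by CellTiter-Glo luminescence and GI50 taken from the dose-response curve. Dose response was run in triplicate and the curve repeated twice. K562 eIF4E-overexpressing cells were cultured in RPMI with 10% FBS.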

K562 [5] = experiment: Antiproliferative activity against human K562 cells after 48 hrs by Cell-Titer-Glo luminescent cell viability assay; type: functional; conditions: K562, 48 h; method in brief: as §1
Cytochrome P450 3A4 = Cytochrome P450 3A4 (Homo sapiens, UniProt P08684); experiment: Inhibition of CYP3A4 (unknown origin); type: ADME
[6] = target: Platelet-derived growth factor receptor beta (Homo sapiens, UniProt P09619); experiment: Inhibition of human recombinant PDGFRbeta expressed in sf21 cells at 1 uM using Poly(Glu:Tyr) as substrate in presence of [gamma32P]ATP
[7] = target: Receptor-type tyrosine-protein kinase FLT3 (Homo sapiens) (UniProt P36888); experiment: Inhibition of human recombinant FLT3 expressed in sf21 cells at 1 uM using Poly(Glu:Tyr) as substrate in presence of [gamma32P]ATP
Cytochrome P450 2D6 = Cytochrome P450 2D6 (Homo sapiens, UniProt P10635); experiment: Inhibition of CYP2D6 (unknown origin); type: ADME
Sequence of Cytochrome P450 2D6 (P10635 whole entry): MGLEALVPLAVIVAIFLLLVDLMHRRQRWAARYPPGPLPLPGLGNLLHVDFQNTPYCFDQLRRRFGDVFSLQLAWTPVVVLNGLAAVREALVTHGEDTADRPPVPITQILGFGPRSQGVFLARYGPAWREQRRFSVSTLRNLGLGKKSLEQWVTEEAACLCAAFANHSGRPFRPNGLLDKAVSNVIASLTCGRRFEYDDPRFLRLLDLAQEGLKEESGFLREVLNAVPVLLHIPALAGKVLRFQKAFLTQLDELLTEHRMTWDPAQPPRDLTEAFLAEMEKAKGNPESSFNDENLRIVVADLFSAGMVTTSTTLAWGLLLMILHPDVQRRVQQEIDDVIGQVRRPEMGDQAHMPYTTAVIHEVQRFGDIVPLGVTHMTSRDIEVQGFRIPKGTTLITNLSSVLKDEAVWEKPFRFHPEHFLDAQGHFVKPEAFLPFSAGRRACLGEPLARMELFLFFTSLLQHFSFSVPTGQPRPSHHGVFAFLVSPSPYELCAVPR

K562 [8] = experiment: Antiproliferative activity against human K562 cells over expressing eIF4E after 48 hrs by Cell-Titer-Glo luminescent cell viability assay; type: functional; conditions: K562, 48 h; method in brief: as §1
[9] = Oral bioavailability in CD1 mouse at 50 mg/kg; type: ADME, organism-based; conditions: in vivo
[10] = target: Fibroblast growth factor receptor 2 (Homo sapiens, UniProt P21802); experiment: Inhibition of human recombinant FGFR2 expressed in sf21 cells using Poly(Glu:Tyr) as substrate in presence of [gamma32P]ATP
Sequence of Fibroblast growth factor receptor 2 (P21802 whole entry): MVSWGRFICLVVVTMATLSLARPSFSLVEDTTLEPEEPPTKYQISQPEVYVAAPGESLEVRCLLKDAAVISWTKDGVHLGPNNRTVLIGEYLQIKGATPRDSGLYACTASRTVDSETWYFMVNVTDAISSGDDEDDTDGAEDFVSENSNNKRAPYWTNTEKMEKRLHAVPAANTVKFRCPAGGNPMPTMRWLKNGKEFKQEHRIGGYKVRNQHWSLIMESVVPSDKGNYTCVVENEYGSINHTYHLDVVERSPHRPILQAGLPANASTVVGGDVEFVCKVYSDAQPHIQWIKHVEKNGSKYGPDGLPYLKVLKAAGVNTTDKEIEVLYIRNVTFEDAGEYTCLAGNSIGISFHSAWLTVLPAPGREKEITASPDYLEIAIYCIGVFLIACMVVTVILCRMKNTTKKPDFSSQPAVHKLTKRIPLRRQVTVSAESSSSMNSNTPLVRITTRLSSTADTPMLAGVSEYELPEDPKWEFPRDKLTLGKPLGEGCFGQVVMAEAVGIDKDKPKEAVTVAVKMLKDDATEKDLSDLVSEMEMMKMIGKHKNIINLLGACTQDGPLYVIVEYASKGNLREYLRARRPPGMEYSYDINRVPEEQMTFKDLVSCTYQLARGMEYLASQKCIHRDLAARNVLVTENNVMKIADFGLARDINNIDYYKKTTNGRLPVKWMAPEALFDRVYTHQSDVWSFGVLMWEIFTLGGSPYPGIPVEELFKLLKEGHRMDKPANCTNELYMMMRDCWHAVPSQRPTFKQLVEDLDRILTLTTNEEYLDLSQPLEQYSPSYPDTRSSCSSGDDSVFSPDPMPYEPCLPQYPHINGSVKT

[11] = Permeability of compound by PAMPA; type: ADME; conditions: read-out: permeability
[12] = target: T3, Proto-oncogene tyrosine-protein kinase receptor Ret (Homo sapiens, UniProt P07949); experiment: Inhibition of human recombinant RET expressed in sf21 cells at 1 uM using Poly(Glu:Tyr) as substrate in presence of [gamma32P]ATP
T3 sequence (P07949 whole entry): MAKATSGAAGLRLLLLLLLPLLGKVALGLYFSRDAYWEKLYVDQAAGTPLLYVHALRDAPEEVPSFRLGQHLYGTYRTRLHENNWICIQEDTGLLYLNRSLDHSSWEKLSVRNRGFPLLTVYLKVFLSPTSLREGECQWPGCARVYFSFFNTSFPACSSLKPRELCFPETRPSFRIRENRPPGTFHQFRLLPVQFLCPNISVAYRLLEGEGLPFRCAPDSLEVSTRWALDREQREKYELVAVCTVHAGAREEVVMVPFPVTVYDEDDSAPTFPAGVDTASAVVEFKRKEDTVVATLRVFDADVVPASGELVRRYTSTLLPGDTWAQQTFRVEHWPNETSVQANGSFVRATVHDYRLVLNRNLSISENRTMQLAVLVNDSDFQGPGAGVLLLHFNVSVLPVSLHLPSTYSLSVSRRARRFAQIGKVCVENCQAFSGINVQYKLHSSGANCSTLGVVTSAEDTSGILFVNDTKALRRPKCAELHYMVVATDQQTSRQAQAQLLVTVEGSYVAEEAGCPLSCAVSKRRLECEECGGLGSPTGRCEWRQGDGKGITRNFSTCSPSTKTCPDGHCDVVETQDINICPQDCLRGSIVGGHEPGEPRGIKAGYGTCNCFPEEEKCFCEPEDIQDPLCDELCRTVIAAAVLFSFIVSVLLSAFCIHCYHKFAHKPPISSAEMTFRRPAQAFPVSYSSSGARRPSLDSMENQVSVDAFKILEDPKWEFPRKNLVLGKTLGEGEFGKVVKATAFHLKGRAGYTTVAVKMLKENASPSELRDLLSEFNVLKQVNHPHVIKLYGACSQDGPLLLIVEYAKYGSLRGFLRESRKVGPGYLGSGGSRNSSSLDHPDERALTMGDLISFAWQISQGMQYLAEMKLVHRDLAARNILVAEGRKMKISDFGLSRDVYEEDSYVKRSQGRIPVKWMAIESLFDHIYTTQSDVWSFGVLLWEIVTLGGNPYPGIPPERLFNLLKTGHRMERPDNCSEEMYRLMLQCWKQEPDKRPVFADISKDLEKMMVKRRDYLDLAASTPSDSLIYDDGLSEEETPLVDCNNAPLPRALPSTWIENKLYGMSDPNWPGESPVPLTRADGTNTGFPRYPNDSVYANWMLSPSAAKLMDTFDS

K562 [13] = experiment: Antitumor activity against human K562 cells over expressing eIF4E xenografted in po dosed NOD-SCID mouse assessed as tumor growth inhibition administered qd through oral gavage for 14 days; type: functional, organism-based
Method in brief: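 Female SCID mice, 7-10 weeks old, received 1 x 10^7 K562 eIF4E-overexpressing cells subcutaneously. At tumor volumes of 75-245 mm³ (w²×l/2) mice were randomized and gavaged once daily for 14 days at 10 mL/kg.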

[14] = target: Platelet-derived growth factor receptor alpha (Homo sapiens, UniProt P16234); experiment: Inhibition of human recombinant PDGFRalpha expressed in sf21 cells using Poly(Glu:Tyr) as substrate in presence of [gamma32P]ATP
Sequence of Platelet-derived growth factor receptor alpha (P16234 whole entry): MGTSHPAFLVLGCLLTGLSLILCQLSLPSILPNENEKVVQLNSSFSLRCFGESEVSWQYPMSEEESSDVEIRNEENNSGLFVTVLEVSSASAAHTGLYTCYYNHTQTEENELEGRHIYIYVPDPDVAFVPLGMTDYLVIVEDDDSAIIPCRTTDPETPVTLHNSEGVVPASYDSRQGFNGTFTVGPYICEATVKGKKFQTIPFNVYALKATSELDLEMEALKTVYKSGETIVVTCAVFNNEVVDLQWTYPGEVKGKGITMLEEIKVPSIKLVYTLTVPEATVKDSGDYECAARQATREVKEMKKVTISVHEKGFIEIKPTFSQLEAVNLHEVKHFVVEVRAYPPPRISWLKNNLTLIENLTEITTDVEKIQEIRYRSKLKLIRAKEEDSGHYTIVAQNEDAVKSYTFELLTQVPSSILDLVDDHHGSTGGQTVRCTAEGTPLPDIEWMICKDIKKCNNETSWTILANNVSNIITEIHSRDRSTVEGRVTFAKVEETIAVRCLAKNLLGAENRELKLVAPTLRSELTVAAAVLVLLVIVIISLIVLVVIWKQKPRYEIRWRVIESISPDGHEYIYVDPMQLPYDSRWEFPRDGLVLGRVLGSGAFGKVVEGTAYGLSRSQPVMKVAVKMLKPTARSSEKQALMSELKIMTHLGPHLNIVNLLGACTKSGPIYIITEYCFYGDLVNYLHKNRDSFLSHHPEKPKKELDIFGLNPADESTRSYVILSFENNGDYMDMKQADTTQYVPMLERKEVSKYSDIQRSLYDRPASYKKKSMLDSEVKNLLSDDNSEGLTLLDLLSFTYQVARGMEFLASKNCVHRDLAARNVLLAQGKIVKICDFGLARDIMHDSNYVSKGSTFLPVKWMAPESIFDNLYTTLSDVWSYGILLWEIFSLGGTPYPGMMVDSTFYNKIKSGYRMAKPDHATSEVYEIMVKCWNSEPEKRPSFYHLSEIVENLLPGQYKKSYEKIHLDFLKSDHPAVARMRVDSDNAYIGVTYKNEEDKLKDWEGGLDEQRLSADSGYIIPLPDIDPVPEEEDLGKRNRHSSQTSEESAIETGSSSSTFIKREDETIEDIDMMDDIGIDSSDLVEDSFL

[15] = target: T2, Vascular endothelial growth factor receptor 2; experiment: Inhibition of human recombinant VEGFR2 expressed in sf21 cells using Poly(Glu:Tyr) as substrate in presence of [gamma32P]ATP
[16] = target: T3, Proto-oncogene tyrosine-protein kinase receptor Ret; experiment: Inhibition of human recombinant RET expressed in sf21 cells using Poly(Glu:Tyr) as substrate in presence of [gamma32P]ATP
[17] = Antiproliferative activity against human JURL-MK1 cells after 48 hrs by Cell-Titer-Glo luminescent cell viability assay; type: functional; conditions: JURL-MK1, 48 h
[18] = target: Mast/stem cell growth factor receptor Kit (Homo sapiens, UniProt P10721); experiment: Inhibition of human recombinant c-KIT expressed in insect cells at 1 uM using Poly(Glu:Tyr) as substrate in presence of [gamma32P]ATP
[19] = Antiproliferative activity against human KCL22 cells after 48 hrs by Cell-Titer-Glo luminescent cell viability assay; type: functional; conditions: KCL-22, 48 h

SMILES	pIC50 [1]	IC50 [2] [nM]	inhibition [3] [%]	GI50 [4] [nM]	GI50 (K562 [5]) [nM]	pIC50 (Cytochrome P450 3A4)	inhibition [6] [%]	inhibition [7] [%]	pIC50 (Cytochrome P450 2D6)	GI50 (K562 [8]) [nM]	bioavailability [9] [%]	pIC50 [10]	Papp [11] [×10⁻⁶ cm/s]	inhibition [12] [%]	TGI (K562 [13])	pIC50 [14]	pIC50 [15]	pIC50 [16]	GI50 [17] [nM]	inhibition [18] [%]	also measured
CCN1CCN(Cc2ccc(NC(=O)CNc3ccc(-c4ccc(NC(=O)C5CC5)nc4)cc3)cc2C(F)(F)F)CC1	7.70	180	> 99	15	58	< 4.52	> 99	> 99	< 4.52	51	80	6.03	34.5	> 99	Dose-dependent effect	6.17	7.62	8.15	30	> 99	GI50 [19]: 50 nM
CN1CCN(Cc2ccc(NC(=O)CNc3ccc(-c4ccc(NC(=O)C5CC5)nc4)cc3F)cc2C(F)(F)F)CC1	7.70	280	> 99	1	12	< 4.52	> 99	> 99	< 4.52	12	31	6.57	30.6	> 99	Dose-dependent effect	5.89	7.68	9.00	1	> 99	GI50 [19]: 13 nM
